# Screens from PubChem BioAssay.
# This is a sample that favours compounds with a hit; in the whole collection about 2.2% have one here.
# Neddyl block: inhibitors of cullin neddylation, primary screen, biochemical, TR-FRET, uHTS, NAE and Ubc12 | calls only at 25 µM | 0.58% of 360,000 active | AID 651699, 2012; in the data active means inhibition above about 36%
# Target sequence (P61081 whole entry, looked up): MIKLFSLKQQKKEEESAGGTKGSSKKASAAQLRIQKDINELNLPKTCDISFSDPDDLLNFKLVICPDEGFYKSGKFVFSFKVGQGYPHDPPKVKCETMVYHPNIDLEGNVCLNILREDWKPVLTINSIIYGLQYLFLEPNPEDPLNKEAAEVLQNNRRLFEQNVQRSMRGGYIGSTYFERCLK
# Target sequence (Q13564 whole entry, looked up): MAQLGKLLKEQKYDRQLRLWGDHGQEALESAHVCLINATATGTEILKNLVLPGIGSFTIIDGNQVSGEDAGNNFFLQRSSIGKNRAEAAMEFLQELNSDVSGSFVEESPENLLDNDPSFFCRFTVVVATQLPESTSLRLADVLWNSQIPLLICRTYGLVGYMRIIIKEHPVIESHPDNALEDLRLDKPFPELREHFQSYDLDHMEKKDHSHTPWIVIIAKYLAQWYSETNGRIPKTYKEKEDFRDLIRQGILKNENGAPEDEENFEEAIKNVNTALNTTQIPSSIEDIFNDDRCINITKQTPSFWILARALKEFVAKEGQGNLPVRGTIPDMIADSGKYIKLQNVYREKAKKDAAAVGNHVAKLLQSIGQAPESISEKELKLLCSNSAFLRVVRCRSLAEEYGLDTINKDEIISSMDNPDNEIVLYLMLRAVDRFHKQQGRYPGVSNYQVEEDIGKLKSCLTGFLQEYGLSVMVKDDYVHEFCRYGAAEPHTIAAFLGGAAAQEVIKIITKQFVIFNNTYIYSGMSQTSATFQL
# KLK7 zymogen act: proKLK7 zymogen activators, primary screen, biochemical, fluorescence intensity. Kallikrein-7 (Homo sapiens), P49862. purified proKLK7, EDANS-DABCYL substrate fluorescence; 100% is mature enzyme control, 0% vehicle. activation, % at 7 µM. 0.9% of 370,000 active. AID 652039, 2013;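 active means activation above the mean of all tested compounds plus 3 SD, computed per campaign excluding outliers beyond control limits, cut at about 13% in these data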
# SKN-1 block: suppressors of acrylamide-induced Pgst-4::GFP reporter in worms, primary screen, SKN-1 inhibitor project, whole organism, uHTS, GFP/RFP fluorescence ratio, strain VP596. C. elegans VP596 Pgst-4::GFP/RFP ratio, 24 h. inhibition, % at 21.8 µM. 0.49% of 360,000 active;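 active means interference check ratio from 0.5 to 1.5 plus GFP to RFP signal ratio inhibition reaching or exceeding a fixed threshold, cut at about 30% in these data, passing the limit was not always enough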
# DDE Tn6 FP inh: inhibitors of Tn6 peptide binding to fibrin DD(E), primary screen, biochemical, fluorescence polarization, human fibrin, Tn6 probe; Fibrinogen beta chain (Homo sapiens), P02675; Fibrin DD(E) TRITC-Tn6 fluorescence polarization displacement; inhibition, % at 8.3 µM; 0.21% of 370,000 active;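 active means inhibition above a per-campaign cutoff: mean of compounds within control limits plus 3 SD, cut at about 15% in these data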;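 further: 0% = median of all compound wells on the plate and 100% = blocking peptide control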
# MT1-MMP act inh: blockers of MT1-MMP proenzyme processing, primary screen, HT1080 RFP-PRO-GFP cells, GFP/RFP fluorescence | GFP/RFP ratio fluorescence, overnight; percent of plate control window, DMSO zero | GFP/RFP ratio change, % at 20 µM | 0.061% of 360,000 active | AID 651647, 2012;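 active means GFP/RFP ratio change of at least 30% with cell ATP level not reduced by more than half and red fluorescence within 50% of control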
#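 Test system: HT1080 cells expressing an RFP-PRO-GFP fluorescent reporter construct / Compound dosing: single-point 20 µM compound, 1% DMSO / Schedule: cells overnight before dosing, compound overnight, 37 °C, 5% CO2 / Evaluation: GFP/RFP fluorescence ratio / Control set: DMSO and RFP-L50D-GFP cell wells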
# DDE Tn7 FP inh: inhibitors of Tn7 peptide binding to fibrin DD(E), primary screen, biochemical, fluorescence polarization, human fibrin, Tn7 probe; FP displacement of FITC-Tn7 peptide from fibrin DD(E); 0% = median of compound wells per plate; inhibition, % at 8.3 µM; 0.13% of 370,000 active; AID 720508, 2013;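 active means inhibition above the mean of compounds falling within the control limits plus 3 SD of them, cut at about 14% in these data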;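 further: 0% = plate median of compound wells and 100% = 10 µM Aha-Tn7 peptide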
#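 system = human fibrin DD(E) protein | quantity = DD(E) 2 µM final | medium = Tris/NaCl/CaCl2 buffer, pH 7.8 | also added = labelled Tn7 tracer, 0.1 µM | compound dosing = single point at 8.3 µM | timing = compound with protein 10 min, then 3 h after probe, room temperature | signal = FP measurement | benchmarks = Aha-Tn7 high control | repeats = one replicate per compound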
# KLK7 act conf: proKLK7 zymogen activators, confirmation, biochemical, fluorescence intensity, triplicate; shares compounds with KLK7 zymogen act; purified proKLK7, EDANS-DABCYL substrate fluorescence; scaled: vehicle 0, mature enzyme 100; activation, % at 7 µM; 68% of 3,200 active; AID 686949, 2013;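 active means activation, as change over the incubation, above the mean of all tested compounds plus 3 SD, cut at about 13% in these data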
# EDANS interfere: EDANS-DABCYL substrate optical interference, artefact control for kallikrein-7 zymogen activator project, biochemical, fluorescence intensity, high throughput | activation, % at 7 µM | no enzyme, 4 h; solvent 0%, active enzyme control 100% | shares compounds with KLK7 zymogen act | 80% of 3,200 active | AID 686952, 2013;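 active means activation above the all-compound mean plus 3 SD, ignoring values outside control-based bounds, cut at about 4.8% in these data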;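 further: value is the 4 h activation minus the activation read at time zero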
# Starred values were filed as active, the others as inactive; i = inactive; · = no result given.
SMILES,Neddyl block,KLK7 zymogen act,SKN-1 block,DDE Tn6 FP inh,MT1-MMP act inh,DDE Tn7 FP inh,KLK7 act conf,EDANS interfere
CCn1nc(C(=O)OCC(=O)c2cc(C)n(Cc3cccs3)c2C)c2ccccc2c1=O,i,-0.1,-6.0,-8.5,0.6,4.0,·,·
Nc1c(C(=O)N/N=C/c2ccc(Cl)cc2)cnn1-c1ccccc1,i,0.4,-9.8,2.2,5.3,6.6,·,·
CCOC(=O)Cn1nc(/C=C/c2ccc(OC)cc2)ccc1=O,i,-0.6,4.8,2.1,-0.9,-5.5,·,·
CN(C(=O)COC(=O)c1ccccc1NCCO)C1CCS(=O)(=O)C1 (stereo not drawn),·,14.0*,-7.0,4.9,5.0,6.9,39.5*,41.5*
Cc1ccc(-c2nc(CS(=O)CC(=O)NC3CCC(C)CC3)c(C)o2)cc1 (stereo not drawn),i,-0.2,-3.0,0.8,11.4,-3.5,·,·
O=C1N/C(=C/c2cccn2-c2ccc(F)cc2)C(=O)N1Cc1ccccc1,·,-42.5,6.0,0.5,-10.3,7.5,·,·
C=CCSc1nc2sc3c(c2c(=O)n1CC)CCc1ccccc1-3,i,0.2,13.5,-7.1,3.5,-9.5,·,·
COc1ccc(-c2ccnc3nc(/N=C/N(C)C)nn23)cc1,·,44.0*,·,-1.5,·,0.9,65.6*,63.2*
O=S(=O)(Nc1cccc(-c2cn3cccnc3n2)c1)c1ccc(F)cc1,·,58.5*,2.1,2.0,5.8,-2.0,14.4*,13.7*
Cn1c(=O)c2cc(NC(=O)CC(C)(C)C)ccc2n1-c1ccccc1F,·,15.5*,12.8,-5.8,-1.2,-4.5,-5.8,-16.3
Nc1ccc2nc3n(c(=O)c2c1)CCC3,·,16.7*,-4.6,9.5,-3.1,1.2,9.9,11.7*
Nc1ccc2c(c1)[nH]c(=O)c1ccccc12,·,38.5*,3.9,-4.0,4.3,-3.6,48.8*,46.9*
CCN(C(=O)c1sc(N)c(C#N)c1C)C1CCCCC1,i,-0.3,-4.8,3.7,-2.1,5.9,·,·
COc1ccc(-c2cc(C(=O)OCC(=O)N3CCOCC3)c3ccccc3n2)cc1,i,59.1*,-4.1,-3.0,-4.6,6.9,144.1*,141.2*
COc1ccc(OC)c(NC(=O)c2cccc(N3C(=O)C4C5CCC(C5)C4C3=O)c2)c1 (stereo not drawn),i,0.5,15.4,7.3,12.9,2.6,·,·
CCC/C(C#Cc1ccc(N(C)C)cc1)=C1/c2ccccc2C(=O)N1c1ccccc1,i,0.3,4.2,9.8,-127.6,-1.0,·,·
CC(=O)Nc1cnc(-c2cccc(C(=O)N3CCOCC3)c2)cn1,i,0.5,7.2,5.1,-2.7,-5.2,·,·
COP(=O)(OC)c1nc(-c2cccc3ccccc23)oc1N1CCOCC1,·,77.4*,10.9,0.0,-0.2,5.7,63.0*,64.4*
O=C(Nc1ccc(Br)cc1)c1cccc(N2C(=O)CCC2=O)c1,i,-0.1,18.5,1.2,1.4,2.8,·,·
